Source: ChEMBL document CHEMBL4477178, “Biflorin, Isolated from the Flower Buds of Syzygium aromaticum L., Suppresses LPS-Induced Inflammatory Mediators via STAT1 Inactivation in Macrophages and Protects Mice from Endotoxin Shock” (J Nat Prod, 2016)
The source made the active and inactive calls. The calls are words filed in the database; no cut-off is given here.

Experiments:
RAW264.7 [1] = test: Antiinflammatory activity in mouse RAW264.7 cells assessed as inhibition of LPS-induced TNF-alpha production at 60 uM preincubated for 1 hr followed by LPS challenge for 24 hrs by ELISA method; format: functional
How it was run: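 RAW 264.7 cells in DMEM with 10% FBS, plated at 2 × 10^5 cells/mL and incubated overnight. Pretreated with compound (15, 30 or 60 μM) for 1 h, then LPS 10 ng/mL for 24 h. PGE2 measured by competitive colorimetric ELISA, TNF-α and IL-6 by ELISA, in diluted medium. NS-398 3 μM as positive control for PGE2. Mean ± SD, three independent experiments; IC50 given for PGE2.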

RAW264.7 [2] = test: Cytotoxicity against mouse RAW264.7 cells assessed as cell viability at 60 uM after 24 hrs by MTT assay in absence of LPS; format: cell-based; conditions: raw264.7, 24 h
How it was run: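 RAW 264.7 seeded at 1 × 10^5 cells/mL, grown overnight, exposed 24 h with or without LPS; MTT (5 mg/mL stock in PBS) added 4 h at 37 °C, formazan dissolved in DMSO, absorbance at 540 nm.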

RAW264.7 [3] = test: Antiinflammatory activity in mouse RAW264.7 cells assessed as inhibition of LPS-induced COX-2 promoter activity at 60 uM preincubated for 1 hr followed by LPS challenge for 6 to 12 hrs by reporter gene assay; format: functional, cell-based
How it was run: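 RAW 264.7 transiently cotransfected with promoter-luciferase construct (pGL3-iNOS, pGL3-COX-2 or pTNF-α-luc) plus phRL-TK internal control; 6 h after transfection pretreated 1 h with 60 μM, then LPS 10 ng/mL for 6 or 12 h. Cells washed in cold PBS, lysed, luciferase read. Mean ± SD, three independent experiments.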

RAW264.7 [4] = test: Reduction in LPS-induced NF-kappa B activity in mouse RAW264.7 cells at 15 to 60 uM preincubated for 1 hr followed by LPS challenge for 12 hrs by luciferase reporter gene assay; format: cell-based
[5] = molecular target: T1, Signal transducer and activator of transcription 1 (Mus musculus) (UniProt P42225); test: Inhibition of LPS-induced STAT1 phosphorylation at S727 in C57BL/6 mouse peritoneal macrophages at 15 to 60 uM preincubated for 1 hr followed by LPS challenge for 30 mins by Western blot analysis
T1 sequence (whole entry): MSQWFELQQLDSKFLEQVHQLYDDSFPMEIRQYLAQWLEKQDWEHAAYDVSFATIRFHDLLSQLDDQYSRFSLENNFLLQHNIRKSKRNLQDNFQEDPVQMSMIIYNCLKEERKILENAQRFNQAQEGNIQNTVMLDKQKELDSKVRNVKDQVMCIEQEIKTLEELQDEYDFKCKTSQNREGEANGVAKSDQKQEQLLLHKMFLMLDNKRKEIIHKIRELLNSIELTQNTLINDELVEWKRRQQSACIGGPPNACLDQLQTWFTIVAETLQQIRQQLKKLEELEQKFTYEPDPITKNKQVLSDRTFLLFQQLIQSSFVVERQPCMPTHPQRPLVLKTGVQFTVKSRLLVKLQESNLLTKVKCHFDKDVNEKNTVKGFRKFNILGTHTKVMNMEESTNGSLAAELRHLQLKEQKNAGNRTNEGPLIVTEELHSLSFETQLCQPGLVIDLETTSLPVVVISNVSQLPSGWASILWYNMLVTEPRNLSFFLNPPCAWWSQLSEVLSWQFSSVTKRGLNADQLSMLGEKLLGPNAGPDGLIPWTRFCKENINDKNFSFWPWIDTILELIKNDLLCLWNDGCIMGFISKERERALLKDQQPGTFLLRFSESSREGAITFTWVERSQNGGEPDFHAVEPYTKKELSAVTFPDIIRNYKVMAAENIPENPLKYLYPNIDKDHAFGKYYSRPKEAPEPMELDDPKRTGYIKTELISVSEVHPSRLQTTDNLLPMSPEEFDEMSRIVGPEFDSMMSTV
How it was run: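 Thioglycolate-elicited C57BL/6 peritoneal macrophages pretreated 1 h at 15, 30 or 60 μM, then LPS 10 μg/mL: 120 min for p-STAT1 Y701, 30 min for p-STAT1 S727, 60 min for p-STAT3 Y705. Western blot with phospho-specific and total STAT antibodies, β-actin control; three independent experiments.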

Mus musculus [6] = test: Inhibition of LPS-induced TNF-alpha mRNA expression in C57BL/6 mouse liver at 10 mg/kg, ip pretreated for 1 hr followed by LPS challenge for 6 hrs by qRT-PCR method; format: functional, organism-based
How it was run: (§1)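 Male C57BL/6 mice given 10 mg/kg i.p. or vehicle 1 h before LPS (Salmonella enterica, 25 mg/kg i.p.); liver collected 6 h after LPS, frozen at −80 °C. Liver mRNA by SYBR qRT-PCR normalized to β-actin; protein by Western blot for p-STAT1 (Y701, S727). Eight mice per group; mean ± SD.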

Mus musculus [7] = test: In vivo inhibition of LPS-induced STAT1 phosphorylation at S727 in C57BL/6 mouse liver at 10 mg/kg, ip pretreated for 1 hr followed by LPS challenge for 6 hrs by Western blot analysis; format: functional, organism-based; how it was run: as §1
Rattus norvegicus [8] = test: Antiinflammatory activity in Sprague-Dawley rat assessed as reduction in carrageenan induced paw edema at 15 mg/kg, ip administered 1 hr before carrageenan challenge measured at 3 hrs post challenge relative to control; format: functional
How it was run: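 SD rats given compound i.p. (5, 10 or 15 mg/kg) 1 h before subplantar injection of 1% carrageenan in saline (0.1 mL) into the right hind paw. Paw volume measured by plethysmometer at 1, 3 and 5 h. Edema compared with the carrageenan-only group; seven rats per group.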

Rattus norvegicus [9] = test: Antiinflammatory activity in Sprague-Dawley rat assessed as inhibition of croton oil-induced ear edema at 10 mg/kg, ip administered 1 hr before croton oil challenge measured after 3 hrs post challenge relative to control; format: functional
How it was run: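 Male SD rats given compound i.p. (5, 10 or 15 mg/kg) 1 h before topical croton oil (5% in 100 μL acetone) on the inner right ear; the left ear received acetone alone. After 3 h, rats were killed and 6 mm ear punches were taken and measured for thickness. Inhibition calculated relative to the croton-oil-only group; seven rats per group.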

Rattus norvegicus [10] = test: Antiinflammatory activity in Sprague-Dawley rat assessed as inhibition of croton oil-induced inflammatory cell infiltration at 10 mg/kg, ip administered 1 hr before croton oil challenge measured after 3 hrs by hematoxylin and eosin staining based assay; format: functional, organism-based
How it was run: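 SD male rats dosed i.p. (10 mg/kg) 1 h before topical croton oil (5% in acetone) on inner right ear; left ear got acetone only. At 3 h rats sacrificed, 6 mm ear punches taken, fixed in 4% paraformaldehyde overnight, paraffin-embedded, H&E-stained for edema and inflammatory cell infiltrate; seven animals per group.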

## Cc1cc(=O)c2c(O)c([C@@H]3O[C@H](CO)[C@@H](O)[C@H](O)[C@H]3O)c(O)cc2o1 [BIFLORIN]
RAW264.7 [1]
  inhibition at 60 µM: 75%
RAW264.7 [2]
  Activity: Non-Toxic
RAW264.7 [3]
  inhibition: Active
RAW264.7 [4]
  inhibition: inactive
[5]
  inhibition: Active
Mus musculus [6]
  inhibition: Active
Mus musculus [7]
  inhibition: Active
Rattus norvegicus [8]
  inhibition in vivo at 15 mg/kg: 60%
Rattus norvegicus [9]
  inhibition in vivo at 10 mg/kg: 44.5%
Rattus norvegicus [10]
  inhibition: Active
